# Diaphorase act = compounds boosting diaphorase resazurin reduction – biochemical, uHTS, resorufin fluorescence, counter-screen for diaphorase-coupled primary assays, primary screen | Diaphorase/resazurin coupled assay, 16 min; hits give high values; 1 = vehicle wells, 0 = NADH-free wells | activation factor at 20 µM | AID 1229, 2008 | actives 0.005% (n = 190,000);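 active means diaphorase activity raised at least twofold by the compound at 20 µM; inactive means activation factor below 2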
#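 Material: bacterial diaphorase enzyme (C. kluyveri); amount: enzyme 0.07 U/mL final; reagent: NADH substrate 0.114 mM plus resazurin dye 0.1 mM, final; doses: single compound dose of 20 µM, 1% DMSO final; timing: 16 min enzyme reaction, ambient temperature; measured by: fluorescence of resorufin, 544 nm excitation, 590 nm emission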
# Diaph inh CS = diaphorase inhibitors and chemical oxidizers, primary screen, counter-screen for diaphorase-coupled primary assays, biochemical, uHTS, resorufin fluorescence; diaphorase resazurin-to-resorufin fluorescence, NADH, 16 min; bacterial (C. kluyveri) enzyme, not human; inhibition, % at 20 µM; actives 0.69% (n = 190,000); AID 1217, 2008;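 active means primary screen inhibition at 20 µM above a set limit, cut at about 50% in these data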;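 further: plate controls were DMSO with full reaction for no effect and wells lacking NADH for full effect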
#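 Test system: diaphorase enzyme from Clostridium kluyveri; amount: diaphorase at 0.14 U/mL in enzyme working solution; detection: fluorescence of resorufin formed from resazurin, Ex 544/Em 590 nm; times: reaction incubation of 16 min at room temperature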
# HKDC1 inh = HKDC1 hexokinase inhibitors, primary screen, biochemical, fluorescence, uHTS; Q2TB90; recombinant HKDC1, G6PDH/diaphorase resazurin coupled fluorescence; inhibition, % at 20 µM; actives 0.16% (n = 340,000);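 active means inhibition above about 35% when tested at 20 µM, limit read from the data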;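 further: plate controls were DMSO wells with enzyme for no effect and DMSO wells lacking enzyme for full effect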
# Target sequence (Q2TB90 whole entry, looked up): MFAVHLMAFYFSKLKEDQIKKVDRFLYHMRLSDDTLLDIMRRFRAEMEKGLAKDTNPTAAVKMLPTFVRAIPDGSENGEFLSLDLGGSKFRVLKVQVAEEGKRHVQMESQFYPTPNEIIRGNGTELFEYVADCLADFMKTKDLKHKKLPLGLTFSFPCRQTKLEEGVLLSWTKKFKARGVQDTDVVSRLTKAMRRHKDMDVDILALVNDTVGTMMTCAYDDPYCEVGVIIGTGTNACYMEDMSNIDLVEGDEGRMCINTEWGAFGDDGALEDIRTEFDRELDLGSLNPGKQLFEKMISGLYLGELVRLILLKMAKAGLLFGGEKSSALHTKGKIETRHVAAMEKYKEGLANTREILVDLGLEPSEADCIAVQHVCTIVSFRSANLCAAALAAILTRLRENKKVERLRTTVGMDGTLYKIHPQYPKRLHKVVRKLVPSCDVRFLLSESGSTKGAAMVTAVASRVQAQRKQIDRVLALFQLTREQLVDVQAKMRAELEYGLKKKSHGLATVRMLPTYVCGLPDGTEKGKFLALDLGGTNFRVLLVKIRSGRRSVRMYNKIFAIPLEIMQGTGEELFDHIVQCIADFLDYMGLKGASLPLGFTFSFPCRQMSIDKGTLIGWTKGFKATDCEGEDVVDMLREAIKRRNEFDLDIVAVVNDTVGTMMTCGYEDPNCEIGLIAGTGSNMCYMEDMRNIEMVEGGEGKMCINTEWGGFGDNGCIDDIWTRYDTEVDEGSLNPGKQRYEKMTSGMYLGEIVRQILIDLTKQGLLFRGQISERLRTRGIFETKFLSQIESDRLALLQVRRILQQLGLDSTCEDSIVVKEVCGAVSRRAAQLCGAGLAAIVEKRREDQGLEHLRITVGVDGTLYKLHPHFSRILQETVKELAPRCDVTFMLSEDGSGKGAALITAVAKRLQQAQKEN
#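 Material: recombinant HKDC1 hexokinase; Amount: HKDC1 at 5 µg/mL; Medium: Tris pH 8.0 buffer with MgCl2, Tween-20, BSA, BME; Schedule: 90 min reaction incubation at room temperature, dark; Technique: coupled resazurin fluorescence, excitation 525 nm, emission 613 nm.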
# G6PDH CS = L. mesenteroides G6PDH inhibitors, counter-screen for G6PDH-coupled screening assays, biochemical, Leuconostoc mesenteroides enzyme. Purified L. mesenteroides G6PDH, diaphorase/resazurin coupled fluorescence, 45 min. AID 1020, 2008. glucose-6-phosphate dehydrogenase [Leuconostoc mesenteroides]. actives 0.12% (n = 200,000). inhibition, % at 5 µM; in the data active means inhibition above about 50%
# PfGluPho inh = PfG6PD enzyme inhibitors, primary screen, biochemical, fluorescence intensity, uHTS; glucose-6-phosphate dehydrogenase-6-phosphogluconolactonase (Plasmodium falciparum 3D7); PfGluPho enzyme, NADPH resazurin-diaphorase fluorescence; inhibition, % at 20 µM; actives 0.78% (n = 350,000); AID 504690, 2011;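 active means inhibition reaching at least a set limit at 20 µM in the primary screen, cut at about 59% in these data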;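 further: 0% = DMSO wells with substrate and 100% = DMSO wells lacking glucose-6-phosphate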
# HKDC1 act conf2 = HKDC1 hexokinase activators, confirmation, biochemical, single concentration; actives 14% (n = 740); shares compounds with HKDC1 inh; inhibition, % at 20 µM; AID 504708, 2011; recombinant HKDC1, G6PDH/diaphorase resazurin fluorescence; hits give low values;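 active means inhibition at or below a set negative limit, negative inhibition meaning the enzyme was activated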
# PfG6PD confirm = PfG6PD inhibitors, hit retest, confirmation, biochemical, fluorescence intensity, single concentration. recombinant PfGluPho, NADPH-diaphorase-resazurin fluorescence. actives 34% (n = 2,400). inhibition, % at 20 µM. shares compounds with PfGluPho inh;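 active means inhibition of at least 50% at 20 µM in any single replicate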;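 further: 0% = DMSO with substrate and 100% = DMSO lacking glucose-6-phosphate substrate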
# Diaph ctr 10uM = diaphorase inhibitors and chemical oxidizers, confirmation, counter-screen for P. falciparum G6PD inhibitor project, biochemical, fluorescence intensity, 10 µM NADPH | shares compounds with PfGluPho inh | diaphorase-coupled resazurin reduction, NADPH 10 uM | inhibition, % at 20 µM | actives 39% (n = 820) | AID 504862, 2011;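 active means average inhibition reaching 50% or more with the compound at 20 µM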;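 further: resorufin red fluorescence formed as diaphorase reduces resazurin using NADPH; 0% = DMSO with enzyme and 100% = DMSO without enzyme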
# Diaph ctr 30uM = diaphorase inhibitors and chemical oxidizers, confirmation, counter-screen for P. falciparum G6PD inhibitor project, biochemical, fluorescence intensity, 30 µM NADPH; inhibition, % at 20 µM; shares compounds with PfGluPho inh; actives 29% (n = 820); Diaphorase/resazurin coupled assay, resorufin fluorescence; AID 504863, 2011;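 active means inhibition averaging 50% or more, tested at 20 µM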;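 further: 0% = DMSO with enzyme and 100% = DMSO wells lacking diaphorase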
# * = called active by the depositor; . = no result given. An excerpt weighted towards active compounds, which were near 1.2% of everything screened.
SMILES,Diaphorase act,Diaph inh CS,HKDC1 inh,G6PDH CS,PfGluPho inh,HKDC1 act conf2,PfG6PD confirm,others
CC1=C(O)C(=O)C=C2C1=CC=C1C2(C)CCC2(C)C3CC(C)(C(=O)O)CCC3(C)CCC12C (stereo unspecified),.,.,27.3,.,80.5*,.,71.1*,Diaph ctr 10uM=-15.2;Diaph ctr 30uM=-16.0
Nc1cnn(-c2ccccc2)c(=O)c1Cl,.,.,44.7*,.,6.6,-21.9,.,
O=C1NC(=O)C(=Cc2ccc(-c3cc(Cl)ccc3[N+](=O)[O-])o2)C(=O)N1,0.7,27.1,23.2,-4.0,69.2*,.,24.8,
CC(=O)n1cc(C=C2C(=O)NC(=O)NC2=O)c2ccccc21,.,.,3.9,.,66.4*,.,-20.0,
CCOC(=O)c1c(-n2c(C)cc(C=C3C(=O)NC(=O)NC3=O)c2C)sc2c1CCCC2,0.9,9.5,41.4*,5.4,-4.4,30.1,.,
Cc1cc(C)c(C)c(C(O)(C(=O)O)c2ccccc2)c1 (stereo unspecified),.,.,.,.,-15.4,.,.,
O=C1NC(=S)SC1=Cc1ccc(N(CCCl)CCCl)cc1,.,.,14.8,.,-24.6,.,.,
COc1cc(/C=C/c2nc3ccccc3c(=O)n2-c2ccccc2O)ccc1O,.,.,1.0,.,84.3*,.,38.7,
COc1cc(CC2(CCc3ccncc3)C(=O)NC(=O)NC2=O)cc(OC)c1OC,0.8,15.1,-8.5,6.5,-10.4,.,.,
COC(=O)C1=C(c2ccc(OC)c(OC)c2)C[C@@H]2CC[C@H]1N2C(=O)NCCCOC(C)C,.,.,-4.4,.,-3.5,.,.,
CC(C)=CCOc1c2occc2cc2ccc(=O)oc12,0.7,25.5,6.0,18.1,67.7*,.,44.7,
COC(=O)C[C@]1(C(=O)OC)CN(C#N)N(c2ccc(Cl)cc2)C12c1ccccc1-c1ccccc12,0.8,15.9,86.9*,3.8,22.2,62.4,.,
Cc1cccc(N2C(=O)NC(=O)/C(=C\c3cc(C)n(-c4sc5c(c4C#N)CCCC5)c3C)C2=O)c1C,0.7,27.5,72.4*,2.1,12.2,54.9,.,
Cc1ccc(OP2(=O)Nc3cc(C)c(C)cc3S2)cc1 (stereo unspecified),.,.,-40.7,.,45.7,-22.8,.,
COc1cc2c(cc1O)C[C@H]1c3c(cc(O)c(OC)c3-2)CCN1C,.,.,8.9,.,-3.1,.,.,
C[C@H](CO)N1C[C@H](C)[C@H](CN(C)C(=O)Oc2ccccc2)OCc2cnnn2CCCC1=O,.,.,.,.,14.9,.,.,
Cc1cccc(N2C(=O)NC(=O)/C(=C\c3ccc4c(c3)CCCN4Cc3ccccc3)C2=O)c1,0.9,13.2,44.9*,-4.1,12.2,45.2,.,
O=C1NC(=O)C(=Cc2csc3ccccc23)C(=O)N1,.,.,3.0,.,65.2*,.,31.4,
Cc1cc(/C=C2\C(=O)NC(=O)N(c3ccccc3F)C2=O)c(C)n1-c1cc(C(=O)O)cc(C(=O)O)c1,.,.,2.3,.,-4.1,.,.,
CCCCCc1nc2ccccc2c(=O)n1-c1ccccc1[N+](=O)[O-],0.8,24.9,-6.5,8.1,3.1,.,.,
COCCNC(=O)c1c(N)n(Cc2ccco2)c2nc3ccccc3nc12,0.7,32.2,0.5,6.0,59.9*,.,-2.4,
CC(C)Nc1ccc(Nc2ccccc2)cc1,.,.,10.9,.,106.2*,.,52.1*,Diaph ctr 10uM=-0.9;Diaph ctr 30uM=8.3
COc1ccc(OC(=O)N(C)C[C@@H]2OCc3ccccc3-c3c(n(C)c4ccccc34)C(=O)N([C@H](C)CO)C[C@@H]2C)cc1,.,.,.,.,5.9,.,.,
c1ccc(Nc2ccc3ccccc3c2)cc1,.,.,12.0,.,37.8,.,.,
CCOC(=O)[C@@H]1[C@H]2COc3ccc(Br)cc3[C@H]2N2C(=O)N(c3cccc(C)c3)C(=O)[C@]12C,.,.,2.1,.,16.9,.,.,
SMILES,Diaphorase act,Diaph inh CS,HKDC1 inh,G6PDH CS,PfGluPho inh,HKDC1 act conf2,PfG6PD confirm,others
COC(=O)[C@@H]1[C@@H](C(=O)OC)C2(c3ccccc3-c3ccccc32)N(c2ccc(Cl)cc2)N1C#N,0.8,17.3,62.2*,2.0,15.1,43.1,.,
CN1CCc2cc(O)cc3c2[C@H]1Cc1ccc(O)c(O)c1-3,.,.,0.8,.,86.1*,.,83.1*,Diaph ctr 10uM=24.5;Diaph ctr 30uM=6.2
CCCCCc1nc2c(c(=O)c3ccccc3n2C)c(=O)n1C1CCCCCC1,1.1,-5.4,30.7,-22.3,9.3,17.4,.,
COC(=O)C1=C(c2ccc(-c3ccccc3)c(F)c2)C[C@@H]2CC[C@H]1N2C(=O)NCCOc1ccccc1Cl,.,.,-0.8,.,19.8,.,.,
COc1cc2c(cc1OC)-c1c(OC)c(OC)c(OC)c3ccnc(c13)C2=O,0.5,54.6*,49.5*,18.9,47.8,57.5,.,
CCCN1CCc2cc(O)cc3c2[C@H]1Cc1ccc(O)c(O)c1-3,.,.,7.9,.,86.2*,.,77.3*,Diaph ctr 10uM=18.8;Diaph ctr 30uM=29.9
COc1ccc(-n2nc(C(=O)NCC(=O)N3CCC4(CC3)OCCO4)c3ccccc3c2=O)c(OC)c1,.,.,-4.4,.,7.3,.,.,
O=C1Nc2ccccc2Oc2ccccc21,.,.,.,.,9.5,.,.,
C=CCNC(=O)c1c(N)n(Cc2ccco2)c2nc3ccccc3nc12,0.7,30.1,4.7,-0.1,31.7,.,.,
Cc1ccc(N2C(=O)NC(=O)/C(=C/c3ccoc3)C2=O)cc1,.,.,39.2*,.,21.9,-3.1,.,
c1ccc2c(c1)CN(Cc1ccc3c(c1)OCO3)Cc1cnnn1-2,.,.,.,.,6.7,.,.,
COc1cc(/C=C/c2nc3ccccc3c(=O)n2-c2cccc(O)c2)ccc1O,.,.,0.6,.,24.7,.,.,
CC1(C)OC1COc1c2occc2cc2ccc(=O)oc12 (stereo unspecified),0.9,5.9,2.1,12.3,6.0,.,.,
O=C1NC(=O)C(=Cc2ccc(-c3ccccc3[N+](=O)[O-])o2)C(=O)N1,.,.,3.6,.,87.9*,.,76.0*,Diaph ctr 10uM=15.7;Diaph ctr 30uM=4.7
CC(C)CC1(CCc2ccccc2)C(=O)NC(=O)NC1=O,.,.,-2.3,.,-9.7,.,.,
O=c1[nH]sc2cc(F)ccc12,1,-1.7,-2.0,11.8,63.3*,.,52.5*,Diaph ctr 10uM=-5.0;Diaph ctr 30uM=-9.3
CN1CCc2cc3c(c4c2C1Cc1ccccc1-4)OCO3 (stereo unspecified),.,.,32.1,.,88.9*,-1.0,24.2,

# Screening data: PubChem BioAssay, Sanford-Burnham Center for Chemical Genomics
